Source: PubChem BioAssay (several laboratories)
MPTP inh: permeability transition pore inhibition; inhibition, % at 10 µM; actives 1.4% (n = 360,000); isolated mouse mitochondria, Ca2+ swelling absorbance, 30 min;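 active means inhibition of 50% or more, scaled per plate between neutral and stimulator controls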
Redox H2O2 prof: compounds producing H2O2 with reducing agent – biochemical, NIH compound library profiling, artefact control for MLSCN library redox annotation, primary screen | DTT-dependent redox cycling H2O2, phenol red/HRP absorbance; 100% = 100 µM peroxide control, 0% = buffer | activation, % at 10 µM | actives 0.03% (n = 200,000) | AID 878;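 active means activation of at least 50% relative to the plate's high and low controls in the primary single-dose screen; inactive means activation below 50%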;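 further: compound incubated with DTT at 0.8 mM final as the reducing agent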
Hep lipid drop: hepatic lipid droplet formation modulation; AML12 mouse hepatocytes, oleate lipid droplets, BODIPY imaging; inhibition, % at 6.5 µM; actives 0.4% (n = 240,000);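 active means lipid droplet intensity inhibited by at least 50%, with more than 500 cells counted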
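Material: mouse AML12 hepatocyte cell line, fixed after treatment; Timing: compound with oleate, overnight; Technique: high-content imaging of BODIPY-stained droplets and DAPI nuclei; Probe or stimulus: oleate, 100 µM final; Dosing: compound at 6.5 µM only.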
T cruzi repl: T. cruzi replication inhibition; T. cruzi beta-gal in NIH3T3, luminescence, 90 h; inhibition, % (no concentration beside the values); actives 1.4% (n = 300,000); AID 1885;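 active means mean inhibition across valid replicates above about 55%, limit read from the data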;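 further: signal also drops with host cell toxicity which is not excluded here; higher percent means less beta-gal luminescence so fewer parasites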
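Read-out: Parasite load inhibition, % | Test system: Mouse NIH/3T3 fibroblasts infected with β-gal-expressing T. cruzi Tulahuen C4 | Amount: 5,000 cells/well | Medium: DMEM, 2% fetal bovine serum | Signal: GalScreen β-gal luminescence, detergent lysis, 60 min | Timing: 3 h attach, ≥90 h co-culture | Also added: Tulahuen C4 trypomastigotes, 5000/well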
L major viab: Leishmania major promastigote growth inhibition; Leishmania major promastigotes, resazurin fluorescence viability; inhibition, % at 10 µM; actives 9% (n = 200,000); in the data active means inhibition above about 50%;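 further: promastigotes grown with compound for 44 hours at 28 °C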
Rh123 counter: Rhodamine 123 counter-screen of mitochondrial pore hits; actives 78% (n = 5,000); isolated mitochondria, membrane potential, Rhodamine 123 fluorescence; shares compounds with MPTP inh; inhibition, % at 10 µM; in the data active means inhibition above about 22%
Numbers stand for hits; n = inactive; x = no result given. The entries come from a sample that favours hits as a whole.

SMILES	MPTP inh	Redox H2O2 prof	Hep lipid drop	T cruzi repl	L major viab	Rh123 counter
O=C(Nc1cccc(Br)c1)c1ccc(CSc2ccccc2)cc1	66.6	n	x	n	n	77.2
COc1ccccc1Nc1nnc(SCC(=O)c2c(N)n(C3CC3)c(=O)[nH]c2=O)s1	n	x	x	x	x	x
Cc1ccc(NC(=O)CNc2ccc(Cl)c(Cl)c2)cc1S(=O)(=O)N(C)C	96	n	n	n	n	94
O=C(NCCc1ccccc1C(F)(F)F)C1CCC(=O)N(C2CC2)C1 (stereo unspecified)	n	x	n	n	x	x
COc1ccc(C2=Nc3ccccc3N(C(=O)c3ccc(C(F)(F)F)cc3)C2C(=O)Nc2ccc3c(c2)OCCO3)cc1 (stereo unspecified)	n	x	x	x	x	x
CN(C)c1ccc(/C=C/c2ccc3c4ccccc4ccc3[n+]2-c2ccccc2)cc1	153.6	n	n	x	100.5	77.3
COc1cccc(C(=O)Nc2ccc(Cl)c(C(F)(F)F)c2)c1	99.2	n	n	n	n	89.0
Cc1cc(=O)n(C)c(=O)n1CCCCCCOc1cccc([N+](=O)[O-])c1	57.1	n	n	n	n	20.5
CCn1nc([N+](=O)[O-])c(C(C#N)c2nc3ccccc3n2C)c(Cl)c1=O (stereo unspecified)	54	n	n	n	n	67
Cc1ccc(NC(=S)Nc2cc(-c3ccccc3)[nH]n2)cc1Cl	n	n	n	x	n	x
